The values that follow come from publication PMC3319430 (Journal of Medicinal Chemistry, 2009).

The conditions of data set [1]: cited from earlier work.
For data set [2] the following is noted: cited from earlier work. This is another data set of the same source.
Data set [3] addresses CFTR chloride conductance (Homo sapiens, UniProt P13569). As to the kind of experiment: Apical membrane chloride current. The class given is cell-based.
In data set [4] the test system is renal cysts in E13.5 embryonic kidneys. In words: Embryonic kidney organ culture model of polycystic kidney disease. Further details: species or system mouse. The gist of the method:
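Metanephroi from E13.5 mouse embryos, on porous inserts in DMEM/Ham's F-12 with glutamine, HEPES, insulin, transferrin, selenium, prostaglandin E, T3 and antibiotics, 37 °C humidified CO2. Medium with 100 µM 8-Br-cAMP ± test compound replaced every 12 h. For preformed cysts, compound was added at day 3 of 8-Br-cAMP. Transmitted-light images were taken, and % cyst area = total cyst area/total kidney area; 6–8 kidneys.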

The target in a further data set is human wild-type CFTR (Homo sapiens, UniProt P13569). As to the kind of experiment: Whole-cell patch-clamp in CFTR-expressing FRT cells. The conditions noted are these: 500 nM; ±100 mV. In kind it is cell-based. (In general: Patch clamp records ionic current or voltage across a cell membrane.)
Data set [5] deals with T1, CFTR (Homo sapiens, UniProt P13569). In words: Cell-attached single-channel patch-clamp recordings of CFTR. In kind it is cell-based. The conditions noted are these: 1 µM.
Data set [6] has as its system calcium-activated chloride channels. As to the kind of experiment: UTP-induced chloride current in cystic fibrosis. In kind it is cell-based, human. Particulars: 10 or 20 µM. The gist of the method:
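Short-circuit current in cystic fibrosis human bronchial epithelial cells on inserts in Ussing chambers. Krebs-bicarbonate solution on both sides, gassed with 5% CO2 in air, 37 °C. ENaC was blocked with 10 µM amiloride. Calcium-activated chloride channels were stimulated with 100 µM UTP, and test compound was added.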

Data set [7] concerns the target T1, CFTR. As to the kind of experiment: Fluorescence platereader assay of CFTR-mediated iodide influx. In kind it is cell-based. Particulars: result in words. The gist of the method: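 FRT cells co-expressing human wild-type CFTR and YFP-H148Q halide sensor, assayed 48 h after plating at confluence. After PBS washes, cells were activated with 5 µM forskolin, 100 µM IBMX and 25 µM apigenin. Test compound was added 5 min later, 25 µM final, for 15 min. Fluorescence was read 2 s baseline, then 10 s after iodide-for-chloride PBS addition. Initial influx rate was fitted by nonlinear regression.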

T1 sequence (P13569 whole entry): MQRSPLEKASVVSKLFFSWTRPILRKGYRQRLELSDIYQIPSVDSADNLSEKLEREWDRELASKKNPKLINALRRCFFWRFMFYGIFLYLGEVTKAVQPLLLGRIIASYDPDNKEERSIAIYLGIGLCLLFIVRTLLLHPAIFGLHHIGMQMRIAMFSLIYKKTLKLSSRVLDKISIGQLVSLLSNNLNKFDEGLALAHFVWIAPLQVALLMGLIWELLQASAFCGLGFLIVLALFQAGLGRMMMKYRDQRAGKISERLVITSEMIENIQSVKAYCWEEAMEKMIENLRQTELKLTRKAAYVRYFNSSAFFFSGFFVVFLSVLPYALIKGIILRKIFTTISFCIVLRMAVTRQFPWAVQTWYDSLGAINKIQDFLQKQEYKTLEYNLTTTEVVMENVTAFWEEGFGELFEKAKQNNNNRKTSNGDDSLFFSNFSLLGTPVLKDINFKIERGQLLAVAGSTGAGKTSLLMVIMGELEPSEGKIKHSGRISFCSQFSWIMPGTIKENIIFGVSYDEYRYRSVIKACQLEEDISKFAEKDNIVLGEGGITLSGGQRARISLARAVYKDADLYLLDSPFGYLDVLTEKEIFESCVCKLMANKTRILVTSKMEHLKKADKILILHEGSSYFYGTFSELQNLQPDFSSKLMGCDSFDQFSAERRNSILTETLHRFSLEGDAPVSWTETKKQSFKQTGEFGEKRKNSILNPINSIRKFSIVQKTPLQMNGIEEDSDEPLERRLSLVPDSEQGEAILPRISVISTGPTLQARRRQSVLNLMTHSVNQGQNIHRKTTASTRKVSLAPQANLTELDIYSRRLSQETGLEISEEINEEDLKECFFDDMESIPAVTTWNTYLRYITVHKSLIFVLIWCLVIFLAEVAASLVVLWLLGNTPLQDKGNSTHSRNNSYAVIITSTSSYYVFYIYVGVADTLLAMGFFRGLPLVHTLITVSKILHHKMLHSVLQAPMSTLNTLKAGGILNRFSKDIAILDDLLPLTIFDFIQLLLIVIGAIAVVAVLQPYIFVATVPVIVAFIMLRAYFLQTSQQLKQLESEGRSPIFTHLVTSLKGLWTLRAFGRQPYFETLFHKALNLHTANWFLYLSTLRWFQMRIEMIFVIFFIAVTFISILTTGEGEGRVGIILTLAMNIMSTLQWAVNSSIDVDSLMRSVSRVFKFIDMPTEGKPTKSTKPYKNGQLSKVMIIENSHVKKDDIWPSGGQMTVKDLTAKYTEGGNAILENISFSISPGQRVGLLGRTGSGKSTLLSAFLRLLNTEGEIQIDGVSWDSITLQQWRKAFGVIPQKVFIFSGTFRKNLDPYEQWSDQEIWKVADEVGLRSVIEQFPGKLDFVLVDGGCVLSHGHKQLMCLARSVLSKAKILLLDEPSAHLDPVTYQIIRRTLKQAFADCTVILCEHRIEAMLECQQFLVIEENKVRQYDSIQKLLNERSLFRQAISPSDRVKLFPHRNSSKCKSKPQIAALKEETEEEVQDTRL
Chain of CFTR chloride conductance (P13569 whole entry): as above
Chain of human wild-type CFTR (P13569 whole entry): as above

With `O=C(O)c1ccc(/C=C2\SC(=S)N(c3cccc(C(F)(F)F)c3)C2=O)cc1` [CFTRinh-172], in data set [1], the Aqueous solubility entry is listed as “low aqueous solubility”. Also, the Toxicity result in data set [2] was “low toxicity”.
Turning to `Cc1ccc(C2Nc3ccccc3-n3c(-c4ccccc4)c4c(=O)n(C)c(=O)n(C)c4c32)o1` (stereo not shown) [PPQ-102, 7,9-Dimethyl-11-phenyl-6-(5-methylfuran-2-yl)-5,6-dihydropyrimido[4′,5′-3,4]pyrrolo[1,2-a]quinoxaline-8,10-(7H,9H)-dione], the Reversibility of inhibition result in data set [3] (30 min incubation with 2 µM followed by 10 min washout) was “complete restoration of CFTR chloride current”. The “Potency with apigenin or IBMX as agonists compared to CPT-cAMP” value in data set [3] (apigenin (100 µM) or IBMX (100 µM)) is reported as “mildly reduced”. Besides, the “Inhibition of cyst formation (percentage area occupied by cysts)” value in data set [4] (0.5 µM, 100 µM 8-Br-cAMP, 4 days in culture) was over 60%. Also, the “Reversibility of cyst inhibition” value in data set [4] (2.5 µM removed after 3 days, 8-Br-cAMP continued) was “reversible”. The “Size of preformed cysts” value in data set [4] (5 µM added at day 3 of 8-Br-cAMP, over 1 and 2 days) is recorded as “remarkable reduction in cyst size”. In addition, in data set [4] (2.5 and 5 µM, 100 µM 8-Br-cAMP, 4 days), the “Cysts at 2.5 and 5 µM” value is “near complete absence of cysts”. In data set [4] (in culture medium), the Kidney growth entry is listed as “did not affect kidney growth”. Besides, at human wild-type CFTR, the “CFTR current-voltage relationship after addition” value is “remained linear”. At CFTR [5], the “Mean channel closed time” value is reported as “greatly increased” and the “Mean channel open time” value was “did not significantly change”. The Unitary conductance result at CFTR [5] (+80 mV) is “did not change”. In addition, the “Channel open probability (Po)” value at CFTR [5] (forskolin 10 µM and IBMX 100 µM, control 0.50 ± 0.04) is 0.14 ± 0.03. The “Inhibition of UTP-induced chloride currents” value in data set [6] is recorded as “little inhibition”.
For the molecule `Cc1ccc(C(=O)Nc2ccccc2-n2cc3c(c2-c2ccccc2)c(=O)n(C)c(=O)n3C)o1` [PPQ-102b, N-(2-(1,3-Dimethyl-2,4-dioxo-5-phenyl-3,4-dihydro-1H-pyrrolo[3,4-d]pyrimidin-6(2H)-yl)phenyl)-5-methylfuran-2-carboxamide], at CFTR [7], the CFTR inhibition activity result was “abolished CFTR inhibition activity”.
